In the library only some 1.5% were active in any assay of this set; here they are far more common.
procasp3 activ: activates human procaspase-3; AID 463141; P42574; activation, % at 8.5 µM; 330,000 tested, 0.11% active; recombinant procaspase-3 D3A, Ac-DEVD-pNA absorbance 405 nm;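 active = activation above the mean of all tested compounds plus 3 SD, cut at about 21% in these data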;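 also: 0% = DMSO alone and 100% = DMSO wells spiked with extra 5 µM PC-3 D3A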
Target sequence (P42574 whole entry D9A/D28A/D175A): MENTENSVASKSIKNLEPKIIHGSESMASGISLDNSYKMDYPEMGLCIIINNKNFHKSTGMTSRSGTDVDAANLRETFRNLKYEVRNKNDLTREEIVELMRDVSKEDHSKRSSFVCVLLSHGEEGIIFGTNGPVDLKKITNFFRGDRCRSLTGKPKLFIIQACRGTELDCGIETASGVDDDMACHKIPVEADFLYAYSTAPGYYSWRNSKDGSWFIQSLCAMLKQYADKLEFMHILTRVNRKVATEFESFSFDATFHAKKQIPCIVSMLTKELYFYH
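Assay system – Procaspase-3 D3A mutant · Benchmarks – DMSO low control, extra-enzyme high control · Technique – 405 nm absorbance of p-nitroaniline, reads at 0 and 120 min · Doses – 8.5 µM nominal · Measure – % activation between DMSO and enzyme-spiked controls · Also added – Ac-DEVD-pNA chromogenic peptide substrate · Schedule – 1 h compound preincubation, 2 h substrate hydrolysis at 25 °C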
proCasp7 act: counter-screen for procaspase-3 activators: activators of human procaspase-7 | P55210 | recombinant procaspase-7, Ac-DEVD-pNA absorbance 405 nm; D23A/D198A/D206A triple mutant, cannot self-cleave; scale: DMSO 0, 5 µM enzyme 100 | activation, % at 8.5 µM | 330,000 tested, 0.093% active | AID 463210;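 active = percent activation above the screen-wide mean plus 3 SD, cut at about 25% in these data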
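System: Uncleavable procaspase-7 mutant enzyme; Amount: 2 µM procaspase-7 mutant as dispensed; Schedule: 1 h compound preincubation, 2 h substrate cleavage, 25 °C; Measured by: 405 nm absorbance of p-nitroaniline; Evaluation: percent activation from buffer-corrected 0–120 min absorbance change; Control set: low DMSO alone, high DMSO plus 5 µM PC-7.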
MsrA inh: bovine MsrA inhibition. AID 651718. inhibition, % at 15.5 µM. purified bovine MsrA, absorbance read-out. 360,000 tested, 0.75% active; in the data active = inhibition above about 4.5%;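 also: 0% = vehicle wells with enzyme and 100% = reference inhibitor wells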
MsrA act: activators of bovine methionine sulfoxide reductase A; purified bovine MsrA, absorbance read-out; activation, % at 10.6 µM; 360,000 tested, 0.3% active; AID 602163; in the data active = activation above about 7.5%;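 also: 0% = vehicle and 100% = reference activator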
Tb MetRS inh: Trypanosoma brucei MetRS inhibition. purified T. brucei MetRS, ATP depletion, Kinase-Glo luminescence. AID 624268. 360,000 tested, 0.4% active. inhibition, % at 11.9 µM;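 active = inhibition above a per-plate cutoff of the control wells' mean inhibition plus 3 SD, cut at about 5.5% in these data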;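 also: 0% = DMSO wells median and 100% = median of wells with control inhibitor compound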
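Material: T. brucei methionyl-tRNA synthetase, purified; reagent: substrates ATP, L-methionine and bulk Escherichia coli tRNA; dosing: 11.9 µM single point; timing: 15 min plus 2 h at 25 °C; detection: luminescence of leftover ATP; evaluation: % inhibition; control set: DMSO-only wells as low control; replicates: singlicate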
MsrA act confirm: confirmation of bovine methionine sulfoxide reductase A activators; activation, % at 10.6 µM; 1,000 tested, 12% active; shares compounds with MsrA act; purified bovine MsrA, absorbance read-out; in the data active = activation above about 4%;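 also: enzyme coupled to thioredoxin and thioredoxin reductase with NADPH; 0% = vehicle wells and 100% = reference activator wells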
* hit, by the source's call; . = no result given.

SMILES | procasp3 activ | proCasp7 act | MsrA inh | MsrA act | Tb MetRS inh | MsrA act confirm
Cc1ccc(S(=O)(=O)N2CCCc3nc(-c4ccc(F)cc4)ccc32)cc1 | . | . | 0.3 | . | . | .
CC(C)n1c(=S)[nH]c2scc(-c3cccs3)c2c1=O | -12.0 | -27.1 | 1.2 | 8.0* | -0.5 | -0.7
CS(=O)(=O)N(CC(=O)N1CCOCC1)c1cccc(F)c1 | -3.5 | -3.3 | -0.5 | 9.2* | -0.7 | -1.0
COc1ccc(Cn2nnnc2C(c2cccs2)N2CCOCC2)cc1 (centres undefined) | -8.2 | 3.7 | 0.0 | 7.8* | 0.0 | -1.0
N#Cc1cnn(-c2cc(Cl)ccc2Cl)c1N | . | . | 0.4 | -6.6 | 0.0 | .
COc1ccccc1CCn1cnc(-c2cccc(Br)c2)c1C(C)C | . | . | -0.1 | . | . | .
N#Cc1ccccc1NC(=O)CN1C(=O)NC(Cc2c[nH]c3ccccc23)C1=O (centres undefined) | -0.9 | -5.5 | -1.2 | 8.0* | -0.1 | 5.4*
COc1ccccc1Nc1n[nH]c(=S)s1 | -31.8 | -41.2 | 2.1 | 8.9* | 0.3 | 1.0
Nc1[nH]c(C(=O)c2ccccc2)c(-c2cccc3ccccc23)c1C(=O)c1ccc(Br)cc1 | . | . | 0.2 | . | . | .
CCc1nnc(N/N=C/c2ccc(-c3ccc([N+](=O)[O-])cc3)o2)n1N | -23.0 | 3.0 | 1.1 | 8.4* | 1.6 | -0.5
O=C(NC1CC1)C1=C[C@@H](c2ccc(C(F)(F)F)cc2)C[C@@H](OCc2ccc(CO)cc2)O1 | 5.2 | -9.9 | 0.5 | 8.1* | -0.6 | 2.5
CCOC(=O)c1c2c(n(-c3ccc(OC)cc3)c1C)C(=O)C(=O)c1ccccc1-2 | . | . | . | 7.7* | 2.1 | 6.2*
Nc1cccc([N+](=O)[O-])c1 | -5.7 | 7.5 | -1.2 | -2.0 | -0.2 | .
CCCCN(C)C(=O)c1cc2cc3ccc(OC)cc3nc2o1 | 4.0 | -3.3 | 2.0 | 17.2* | -0.2 | 0.3
Cc1cc(NC(=O)CCCC(=O)NCc2cccs2)no1 | 1.4 | -4.5 | -0.3 | 7.9* | 0.2 | -1.8
COC(=O)N1C[C@H](OCc2cn(-c3cc(Cl)cc(Cl)c3)nn2)[C@H](OCc2cn(-c3cc(Cl)cc(Cl)c3)nn2)C[C@@H]1c1ccccc1Br | . | . | -1.2 | . | . | .
O=C1C(SCCO)=C(SCCO)C(=O)c2ccccc21 | -22.8 | -23.8 | 1.0 | 0.3 | 2.1 | .
C=CCC(CC)C(=O)NC(=O)N1CCCc2ccccc21 (centres undefined) | 8.5 | 6.8 | 0.2 | 11.6* | 0.1 | -0.9
CS(=O)(=O)c1ccc2nc(NC(=O)c3cc([N+](=O)[O-])cc([N+](=O)[O-])c3)sc2c1 | 9.4 | 5.3 | -0.8 | 11.4* | 0.1 | -0.4
COc1ccc(S(=O)(=O)c2c(C)c(NS(=O)(=O)c3ccccc3)cc(C)c2O)cc1 | 0.2 | 0.9 | 0.8 | -8.8 | -0.8 | .
O=C(NCc1ccccc1)c1ccc2c(=O)n(CC3CCCO3)c(=S)[nH]c2c1 (centres undefined) | 0.8 | 2.0 | 0.9 | 12.8* | -0.1 | 3.1
Cc1ccc(Nc2n[nH]c(=S)s2)c(C)c1 | . | . | 0.6 | 10.3* | -0.2 | 0.8
O=C(CSc1nc2ccccc2o1)Nc1cc(C(F)(F)F)ccc1N1CCOCC1 | 5.2 | -0.6 | -1.1 | 1.9 | -0.2 | .
COc1ccc(C2CC(=O)C(c3ccc([N+](=O)[O-])cc3)=CN2Cc2ccccc2)cc1 (centres undefined) | . | . | 4.4 | . | . | .
COc1ccc(C(=O)N2CC3(C)C4CCC3(C)C2(C#N)C4)cc1OC (centres undefined) | -2.4 | -6.3 | 1.9 | -0.9 | -0.5 | .
O=C(NCc1ccccc1F)C1CC(=O)N(c2ccc3c(c2)OCCO3)C1 (centres undefined) | 1.6 | 2.0 | -0.4 | 9.5* | 0.4 | -1.8
CC1CCN(CCCNC(=O)c2cn(C)c3ccc(S(=O)(=O)N4CCCC4)cc3c2=O)CC1 | -0.7 | -2.0 | 2.7 | 7.9* | 0.0 | -0.4
COc1ccc(Cl)cc1C(=O)CSc1nc(N)cc(N)n1 | -9.6 | -2.5 | -0.3 | 8.0* | -0.2 | -1.1

Screens as filed in PubChem BioAssay.
